Results on eight molecules are retold here after ChEMBL document CHEMBL1821615 (J Med Chem, 2011).

The subject of data set [1] is BXPC-3. The data set can be described thus: Cytotoxicity against human BxPC3 cells during nonproliferating stage assessed as decreased cell death at 100 uM after 18 hrs by crystal violet staining. In kind it is functional, cell-based. Summed up:
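BxPC3 cells seeded at increasing densities (1 × 10^5 to 9 × 10^5) 24 h before treatment with 100 µM sigma-2 agonist. After 18 h, washed, fixed in 4% paraformaldehyde 30 min at 37 °C, crystal violet stained 15 min at 37 °C, and imaged by densitometry. Viability given as percent density relative to DMSO-treated cells.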

Data set [2] in a line: Displacement of [3H]-DTG from sigma 2 receptor from rat liver in presence of pantazocine.
Data set [3] has as its target Sigma non-opioid intracellular receptor 1 (Cavia porcellus, UniProt Q60492). The data set can be described thus: Displacement of [3H]-pentazocine from sigma 1 receptor from guinea pig brain membrane.
Data set [4] has as its system BXPC-3. Kind of data set: Drug uptake in human BxPC3 cells assessed as decreased uptake at increasing cell density at 25 nM after 30 min by flow cytometric analysis. It is filed as ADME, cell-based. The settings on record: bxpc-3, 0.5 h. The method in brief:
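BxPC3 cells seeded at increasing densities to give subconfluent (dividing) through confluent (quiescent) cultures. Next day, cells treated with compound at 25 nM for 30 min at 37 °C, and fluorescence intensity measured by flow cytometry.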

The test system of data set [5] is BXPC-3. Kind of data set: Cellular uptake in human BxPC3 cells assessed as decrease drug uptake at 25 nM measured after 60 mins by flow cytometric analysis in presence of clathrin inhibitor phenylarsine oxide. It is filed as ADME, cell-based. Conditions: bxpc-3, 1 h. The method in brief: (§1)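 BxPC3 cells pretreated 60 min at 37 °C with phenylarsine oxide (10 µM; clathrin route) or Filipin III (5 µg/mL; caveolin route), or DMSO vehicle, then washed and resuspended in medium. Compound added at 25 nM; mean FL1 fluorescence read by flow cytometry in kinetic mode over 60 min, expressed as percent of maximum signal.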

For data set [6], the system named is BXPC-3. Kind of data set: Drug uptake in human BxPC3 cells assessed as decrease drug uptake at 25 nM measured after 60 mins by flow cytometric analysis in presence of caveolin inhibitor Filipin 3. In kind it is ADME, cell-based. Conditions: bxpc-3, 1 h. The method in brief: as §1
The nature of data set [7]: Selectivity ratio of IC50 for guinea pig brain sigma 1 receptor to IC50 for rat liver sigma 2 receptor. Summed up: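 Sigma-1 binding used (+)-[3H]-pentazocine (34 Ci/mmol); sigma-2 binding used [3H]-DTG (30 Ci/mmol), per the Matsumoto et al. method. IC50 taken from six to nine test concentrations in two or three experiments, each in duplicate.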

Active and inactive are the calls of the source. The calls are words filed in the database; no cut-off is given here.

Chain of Sigma non-opioid intracellular receptor 1 (Q60492 whole entry): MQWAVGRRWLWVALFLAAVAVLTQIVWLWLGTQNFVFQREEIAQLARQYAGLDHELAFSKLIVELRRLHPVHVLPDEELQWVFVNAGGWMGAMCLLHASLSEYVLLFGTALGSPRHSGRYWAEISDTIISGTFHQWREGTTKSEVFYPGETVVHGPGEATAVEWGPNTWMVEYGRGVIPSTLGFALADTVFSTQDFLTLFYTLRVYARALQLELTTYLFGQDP

On to `Fc1cccc(F)c1[C@H]1CC[C@@H](N2CCN(C3CCCCC3)CC2)CC1`, for which the outcome with BXPC-3 [1] was inactive.
In the case of `COc1cccc2c1CCCC2CCCN1CCN(C2CCCCC2)CC1` (stereo not given), in the data set with BXPC-3 [1], the result was inactive. Further, in data set [2], the inhibitory constant (Ki) came to 0.68 nM.
For `COc1cccc2c1CCCC2CCCN1CCN(C2CCN(CCCCCCNS(=O)(=O)c3cccc4c(N(C)C)cccc34)CC2)CC1` (stereo not given), the Ki in data set [2] was 5020 nM; in data set [3], greater than 5000 nM.
For `COc1cccc2c1CCCC2CCCN1CCN(C2CCN(CCCCCCNc3ccc([N+](=O)[O-])c4nonc34)CC2)CC1` (stereo not given), the inhibition constant Ki in data set [2] stood at 1720 nM; in data set [3], 2570 nM.
As for `O=[N+]([O-])c1ccc(NCCCCCCOc2cccc3c2CCCC3CCCN2CCN(C3CCCCC3)CC2)c2nonc12` (stereo not given), the Drug uptake entry is “Not Active” with BXPC-3 [4], 69% with BXPC-3 [5] and 50% in the data set on BXPC-3 [6]. The inhibitory constant (Ki) in data set [2] was found to be 10.8 nM; in data set [3], 78.7 nM. The Ratio Ki in data set [7] stood at 8.
As to `CN(C)c1cccc2c(S(=O)(=O)NCCOCCOc3cccc4c3CCCC4CCCN3CCN(C4CCCCC4)CC3)cccc12` (stereo not given), the Ki in data set [2] stood at 25.7 nM; in data set [3], 19.8 nM.
As for `CN(C)c1cccc2c(S(=O)(=O)NCCCCCCOc3cccc4c3CCCC4CCCN3CCN(C4CCCCC4)CC3)cccc12` (stereo not given), the inhibition constant (Ki) in data set [2] is 20.8 nM; in data set [3], 9.08 nM.
Consider `O=[N+]([O-])c1ccc(NCCOCCOc2cccc3c2CCCC3CCCN2CCN(C3CCCCC3)CC2)c2nonc12` (stereo not given), for which the values for the Ki in data set [2] and in data set [3] were 39.3 nM and 96.2 nM, respectively. For the same molecule, the Ratio Ki in data set [7] amounted to 2.5.
